According to article PMC4796946 (Nature, 2015):
“Also recorded” adds a separate entry of the source.

What was measured:
[1] = target: GPR65 (Homo sapiens, UniProt Q8IYL9); assay: Split-luciferase cAMP reporter assay, GPR65; type: cell-based; details: for inhibition of GPR65: receptors activated by protons or by BTB09089; for activity at GPR65: effect on proton response, cAMP
Procedure, shortened: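 GPR65 was co-transfected with the GloSensor reporter into HEK293-T cells, which were then luciferin-loaded (4 mM, pH 8.4, 90 min, 37 °C). Test compound was applied in pH-adjusted HBSS/HEPES/MES buffer for 20 min at room temperature. The receptor was activated either by protons at pH 7.40 or by 30 μM reference agonist at pH 8.40. Luminescence was normalised to buffer basal. Data come from at least three assays, each at least in triplicate (≥16 measurements total).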

[2] = test system: GPR65 mutant receptors (D153A, R187L, F242A, Y272A); assay: cAMP reporter assay at GPR65 mutant receptors; type: cell-based, human; details: GPR65 R187L, F242A, Y272A
Procedure, shortened: (§1)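 GloSensor cAMP assay in HEK293-T cells co-transfected with receptor (wild-type or mutant) and GloSensor 7A, plated at 15,000 cells/well for at least 6 h. Cells were loaded with luciferin (4 mM, pH 8.4, 90 min, 37 °C), which was then removed. Test compound was added in NaOH-adjusted pH solutions (HBSS, 10 mM HEPES, 10 mM MES), 20 min at room temperature. Luminescence is given as RLU fold of buffer basal. Curves were fitted with a 4-parameter logistic; n≥3.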

[3] = target: GPR65 mutant receptors (D153A, R187L, F242A, Y272A) (Homo sapiens, UniProt Q8IYL9, D153A); assay: cAMP reporter assay at GPR65 mutant receptors; type: cell-based; details: GPR65 D153A
Procedure, shortened: as §1

[4] = target: T1, GPR68 (Homo sapiens, UniProt Q15743); assay: Split-luciferase; type: cell-based; details: for stimulation of cAMP production by benzodiazepines: 10 μM, pH 6.50 or 7.40
Procedure, shortened: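 HEK293-T cells were co-transfected with receptor and GloSensor 7A reporter and plated at least 6 h at 15,000 cells/well in 1% dialysed FBS DMEM. Cells were loaded with 4 mM luciferin in drug buffer, pH 8.4, for 90 min at 37 °C; luciferin was then removed. Proton concentration-responses ran without and with rising test compound levels premixed in pH-adjusted HBSS/HEPES/MES (TAPS at high pH; BSA for some). Plates stood 20 min at room temperature before luminescence reading. Data were fitted to an allosteric operational model, with proton pEC50 as pKA.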

[5] = test system: phosphodiesterases; assay: Phosphodiesterase inhibition
[6] = test system: control HEK293 T cells; assay: cAMP reporter assay at control HEK293 T cells; type: cell-based, human
Procedure, shortened: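 Control HEK293-T cells were run in the GloSensor cAMP format: luciferin loading at 4 mM, pH 8.4, 90 min, 37 °C, then removal. Test compound in pH-adjusted HBSS/HEPES/MES buffer was applied for 20 min at room temperature before luminescence reading. Results are normalised fold of basal from at least three assays, each at least in triplicate (≥16 measurements).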

[7] = test system: wild-type and GPR68 KO mice; assay: Fear conditioning; type: in vivo
[8] = target: T1, GPR68; assay: Calcium mobilization assay; type: cell-based; details: 10 μM, GPR68 wild-type
Procedure, shortened: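 HEK293-T cells were transfected, plated overnight in DMEM with 1% dialysed FBS at 15,000 cells/well, then loaded 60 min at 37 °C (5% CO2) with Fluo-4 Direct dye in drug buffer containing 2.5 mM probenecid, pH 8.0. Test compound was added first (10 μM final before the pH addition), followed by 10 min reading. pH solutions (HBSS, 7 mM each HEPES/HEPPS/MES, NaOH-adjusted) were then added. Fluorescence was read 1/s for 4 min and expressed as fold of basal; n=3.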

[9] = cited from earlier work
[10] = test system: PKA and MAP kinase pathways; type: cell-based, human; details: 50 μM, 10 min, GPR68-expressing HEK293 cells
[11] = target: T1, GPR68; assay: Yeast growth assay, GPR68 paired with chimeric Gq yeast; type: cell-based; details: library screen at 10 μM
Procedure, shortened: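 Yeast with receptor were diluted in SD-His-Ura medium to OD600 0.02 final. Test compound was 10 μM final, in triplicate, with 3-amino-1,2,4-triazole (pH 5.4) at a level set by titration without ligand. Growth ran at 30 °C for 2–5 days. Cells were resuspended and read at OD600. % growth stimulation = […], given as mean ± SEM of three wells.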

[12] = test system: GABAA receptor; assay: Radioligand binding profiling
Procedure, shortened: (§2)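 Membranes came from animal brain tissue, stable cell lines or transiently transfected HEK293-T cells. Competition binding used a fixed radioligand concentration, incubated in the dark at 22 °C, and was ended by vacuum filtration onto GF/B filters, followed by beta counting. Values are mean pKi (n=2–4).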

[13] = target: GPR4 (Homo sapiens, UniProt P46093); assay: Split-luciferase cAMP reporter assay, GPR4; type: cell-based; details: effect on proton response
Procedure, shortened: as §1

[14] = target: 5-HT2B (Homo sapiens, UniProt P41595); assay: Radioligand binding profiling; details: profiling against 58 GPCRs, ion channels, and transporters
Procedure, shortened: as §2

[15] = target: T1, GPR68; assay: PI hydrolysis assay in GPR68-transfected HEK293-T cells; type: cell-based; details: 10 μM, under equilibrium
Procedure, shortened: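 Transfected HEK293-T cells (24 h) were plated in 10% FBS DMEM. After 5 h they were labelled overnight with 3H-inositol (1 μCi/well) in inositol-free DMEM with 5% dialysed FBS. Cells were washed with HBSS, 10 mM HEPES, 10 mM MES, 20 mM LiCl, pH 8.4. pH-adjusted solutions containing 20 mM LiCl and 10 μM test compound were applied for 20 min. Extraction used 50 mM ice-cold formic acid, 4 °C for 30 min; extracts were bead-captured (4 °C, 30 min) and counted as cpm; n=3.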

[16] = target: A2A receptor (Homo sapiens, UniProt P29274); assay: Radioligand binding profiling; details: profiling against 58 GPCRs, ion channels, and transporters
Procedure, shortened: as §2

[17] = cAMP production, proton as agonist

Chain of GPR65 (Q8IYL9 whole entry): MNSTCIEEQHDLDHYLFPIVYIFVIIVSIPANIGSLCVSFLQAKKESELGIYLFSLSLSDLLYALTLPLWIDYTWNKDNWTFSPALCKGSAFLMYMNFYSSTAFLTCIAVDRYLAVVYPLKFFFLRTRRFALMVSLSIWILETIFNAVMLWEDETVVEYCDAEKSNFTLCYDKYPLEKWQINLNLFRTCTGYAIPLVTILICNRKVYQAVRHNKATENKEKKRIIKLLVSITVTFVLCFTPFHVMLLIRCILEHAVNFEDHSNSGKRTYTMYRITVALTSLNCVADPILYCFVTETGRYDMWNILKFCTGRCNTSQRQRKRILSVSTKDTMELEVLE
T1 sequence (Q15743 whole entry): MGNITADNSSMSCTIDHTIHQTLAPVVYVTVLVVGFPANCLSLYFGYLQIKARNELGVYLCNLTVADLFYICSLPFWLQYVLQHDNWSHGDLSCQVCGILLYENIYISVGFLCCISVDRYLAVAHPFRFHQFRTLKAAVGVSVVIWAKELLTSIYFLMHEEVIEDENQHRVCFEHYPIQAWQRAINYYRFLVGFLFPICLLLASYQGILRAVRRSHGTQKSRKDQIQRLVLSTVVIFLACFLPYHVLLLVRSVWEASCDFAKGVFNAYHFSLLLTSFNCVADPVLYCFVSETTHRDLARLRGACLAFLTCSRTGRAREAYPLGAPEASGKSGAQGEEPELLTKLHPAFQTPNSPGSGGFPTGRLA
Chain of GPR65 mutant receptors (D153A, R187L, F242A, Y272A) (Homo sapiens, UniProt Q8IYL9, D153A) (Q8IYL9 whole entry D153A): as the sequence (Q8IYL9 whole entry) above, with D153A counted along it
Chain of GPR4 (P46093 whole entry): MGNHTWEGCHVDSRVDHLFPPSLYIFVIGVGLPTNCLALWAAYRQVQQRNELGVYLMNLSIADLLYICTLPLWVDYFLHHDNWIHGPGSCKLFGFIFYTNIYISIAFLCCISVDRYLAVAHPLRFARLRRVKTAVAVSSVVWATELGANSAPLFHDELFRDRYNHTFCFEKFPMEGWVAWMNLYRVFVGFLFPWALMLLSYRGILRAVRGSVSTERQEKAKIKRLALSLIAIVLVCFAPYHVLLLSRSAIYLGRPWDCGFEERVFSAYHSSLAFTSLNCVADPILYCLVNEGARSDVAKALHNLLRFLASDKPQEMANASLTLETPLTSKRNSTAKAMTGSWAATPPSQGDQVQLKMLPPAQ
Chain of A2A receptor (P29274 whole entry): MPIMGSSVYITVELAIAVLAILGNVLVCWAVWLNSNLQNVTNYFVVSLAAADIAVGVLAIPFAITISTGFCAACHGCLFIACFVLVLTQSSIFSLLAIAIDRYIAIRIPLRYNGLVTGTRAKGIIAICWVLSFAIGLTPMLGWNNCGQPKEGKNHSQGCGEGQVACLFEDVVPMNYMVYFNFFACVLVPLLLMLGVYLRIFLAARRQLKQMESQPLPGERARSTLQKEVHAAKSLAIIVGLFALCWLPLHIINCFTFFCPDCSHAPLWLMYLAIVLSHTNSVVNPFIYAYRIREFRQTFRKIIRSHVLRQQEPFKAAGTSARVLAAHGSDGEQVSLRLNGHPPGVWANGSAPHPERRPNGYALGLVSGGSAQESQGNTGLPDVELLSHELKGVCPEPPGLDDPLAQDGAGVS
Chain of 5-HT2B (P41595 whole entry): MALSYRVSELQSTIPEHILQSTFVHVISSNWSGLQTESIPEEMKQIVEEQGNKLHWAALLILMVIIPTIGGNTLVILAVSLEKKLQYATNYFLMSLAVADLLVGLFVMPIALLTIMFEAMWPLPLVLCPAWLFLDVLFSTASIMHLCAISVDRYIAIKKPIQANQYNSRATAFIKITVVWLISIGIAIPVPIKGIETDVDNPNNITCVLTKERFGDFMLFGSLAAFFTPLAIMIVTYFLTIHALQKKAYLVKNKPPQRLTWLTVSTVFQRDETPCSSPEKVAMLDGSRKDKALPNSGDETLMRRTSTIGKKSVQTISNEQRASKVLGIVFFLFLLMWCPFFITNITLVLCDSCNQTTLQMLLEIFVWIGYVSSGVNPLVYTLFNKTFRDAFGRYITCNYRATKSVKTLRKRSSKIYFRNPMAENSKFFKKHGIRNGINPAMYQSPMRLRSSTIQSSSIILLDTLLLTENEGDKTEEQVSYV

CN1N=C(SCc2ccc(Cl)cc2Cl)Sc2c1cnn(C)c2=O [BTB09089, reference compound]
agonist activity at GPR65 (qualitative) [1]: weak agonist activity | mode of action at GPR65 [1]: allosteric agonist | potentiation of proton efficacy/activity at GPR65 [1]: failed to potentiate | effect of R187L, F242A, Y272A mutations on compound activity [2]: reduced the activity | effect of D153A mutation on compound activity [3]: no effect

Nc1nc(NCCc2ccccc2)nc(-c2ccccc2CO)n1 [C2]
α-factor ([4]; allosteric operational model, proton as agonist): 22 | leftward shift of proton response relative to ogerin ([4]; cAMP production): 3 fold

Nc1nc(NCCCc2ccccc2)nc(-c2ccccc2CO)n1 [C3]
allosteric effect (qualitative comparison) [4, 17]: reduced allostery

Nc1nc(NCCCCc2ccccc2)nc(-c2ccccc2CO)n1 [C4]
allosteric effect (qualitative comparison) [4, 17]: reduced allostery

Nc1nc(-c2ccc(Cl)c(Cl)c2)c(-c2ccncc2)s1 [CGH2466]
phosphodiesterase inhibition [5]: potent phosphodieseterase inhibitor | allosteric effect (qualitative comparison) [4, 17]: much lower than that of ogerin | GPR68 activity in the presence of Ro 20-1724 ([4]; with phosphodiesterase inhibitor Ro 20-1724): minimal activity

OC1CCC(Nc2nc(-c3ccccc3)nc3[nH]ccc23)CC1 (centres unmarked) [SLV320]
phosphodiesterase inhibition [5]: potent phosphodieseterase inhibitor

O=C1CCc2cc(-c3csc(NC(=O)c4ccc(-c5ccccc5F)o4)n3)ccc2N1 [ZINC9468042]
inhibition of GPR65 [1]: GPR65-specific inhibition

COc1ccc(-c2csc(NC(=O)CSc3nc[nH]n3)n2)cc1OC [ZINC13684400]
activity at control cells [6]: without measurable activity | mode of action at GPR65 [1]: allosteric agonist | potentiation of proton efficacy/activity at GPR65 [1]: did not potentiate | agonist activity at GPR65 ([1]; pH 8.40): over 2 fold of basal | effect of R187L, F242A, Y272A mutations on compound activity [2]: reduced the activity | effect of D153A mutation on compound activity [3]: much reduced the activity

Nc1nc(NCc2ccccc2)nc(-c2cccc(CO)c2)n1 [ZINC32547799]
learning and memory ([7]; wild-type mice): no measurable effect | contextual and cue memory ([7]; wild-type mice, 10 mg/kg): no effect | learning ([7]; wild-type mice, 10 mg/kg): no effect | contextual and cue memory ([7]; wild-type mice, 30 mg/kg): no effect | learning ([7]; wild-type mice, 30 mg/kg): enhanced | effect on proton-mediated calcium release [8]: little effect

O=C(Nc1nc(-c2ccc3c(c2)OCCO3)cs1)c1csnn1 [ZINC41613384]
inhibition of GPR65 [1]: GPR65-specific inhibition

Cc1nc(-c2ncccn2)sc1C(=O)O[C@@H](c1ccccc1)c1ccncc1 [ZINC62678696]
inhibition of GPR65 [1]: GPR65-specific inhibition; also recorded: inhibited

O=C1CN=C(c2ccccc2Cl)c2cc([N+](=O)[O-])ccc2N1 [clonazepam]
stimulation of cAMP production by benzodiazepines [4]: stimulated cAMP production in a GPR68- and pH-dependent manner

O=C1CN=C(c2ccccc2)c2cc(Cl)ccc2N1 [desmethyldiazepam]
stimulation of cAMP production by benzodiazepines [4]: stimulated cAMP production in a GPR68- and pH-dependent manner

O=C1Nc2ccc(Cl)cc2C(c2ccccc2Cl)=NC1O (centres unmarked) [lorazepam]
concentration in plasma during treatment [9]: micromolar | activation of PKA and MAP kinase pathways [10]: activate | stimulation of cAMP production by benzodiazepines [4]: stimulated cAMP production in a GPR68- and pH-dependent manner | stimulation of yeast growth [11]: more than two-fold | activity at GPR65 [1]: no activity | activity in panel of CNS targets [12]: substantial activity | activity at GPR4 [13]: no activity

O=C1CN=C(c2ccccc2F)c2cc(Cl)ccc2N1 [norfludiazepam]
stimulation of cAMP production by benzodiazepines [4]: stimulated cAMP production in a GPR68- and pH-dependent manner

Nc1nc(NCc2ccccc2)nc(-c2ccccc2CO)n1 [ogerin]
activation of PKA and MAP kinase pathways [10]: activate | allosteric effect (qualitative comparison) [4, 17]: much higher allosteric effect than lorazepam | activity at GPR65 [1]: minimal PAM activity | memory retrieval ([7]; GPR68 KO mice, 10 mg/kg): no effect | contextual-based fear memory ([7]; WT mice, 10 mg/kg): attenuated | cue-based memory ([7]; WT mice, 10 mg/kg): without effects | affinity at 5-HT2B [14]: moderate affinity | activity at GPR4 [13]: minimal PAM activity | effect on proton activity in PI hydrolysis [15]: slightly potentiated | affinity at A2A receptor [16]: moderate affinity | effect on proton-mediated calcium release [8]: inhibited

CCCCNc1c(C(=O)OCC)c(C)nc2c1cnn2CC [tracazolate]
phosphodiesterase inhibition [5]: potent phosphodieseterase inhibitor
